From ChEMBL document CHEMBL4433267, “Symmetry-based ligand design and evaluation of small molecule inhibitors of programmed cell death-1/programmed death-ligand 1 interaction” (Bioorg Med Chem Lett, 2019)
Activity calls are given as the source filed them. No cut-off for these calls is given here.

Key:
[1] = target: T1, Programmed cell death 1 ligand 1 (Homo sapiens, UniProt Q9NZQ7); experiment: Binding affinity to FC-tagged human PDL1 by SPR assay
Summary of the method: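 Surface plasmon resonance against hPD-L1, reported as equilibrium dissociation constant (K_D).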

[2] = target: Programmed cell death protein 1/Programmed cell death 1 ligand 1 (Homo sapiens, UniProt Q9NZQ7); experiment: Inhibition of human PDL1 expressed in CHO-K1 cells co-expressing aAPC assessed as reduction in PDL1 interaction with human PD1 expressed in Jurkat T cells incubated for 18 hrs by Bio-Glo reagent based luminescence assay; type: cell-based
Sequence of Programmed cell death protein 1/Programmed cell death 1 ligand 1 (Q15116 whole entry): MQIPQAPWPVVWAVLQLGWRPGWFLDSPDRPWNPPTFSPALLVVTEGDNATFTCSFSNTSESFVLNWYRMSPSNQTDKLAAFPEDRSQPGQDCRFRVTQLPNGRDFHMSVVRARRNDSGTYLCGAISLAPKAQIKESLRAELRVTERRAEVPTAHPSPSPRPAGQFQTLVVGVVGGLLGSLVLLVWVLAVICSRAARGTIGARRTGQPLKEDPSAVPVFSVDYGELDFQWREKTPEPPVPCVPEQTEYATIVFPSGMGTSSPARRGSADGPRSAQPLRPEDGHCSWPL
Sequence of Programmed cell death protein 1/Programmed cell death 1 ligand 1 (Q9NZQ7 whole entry): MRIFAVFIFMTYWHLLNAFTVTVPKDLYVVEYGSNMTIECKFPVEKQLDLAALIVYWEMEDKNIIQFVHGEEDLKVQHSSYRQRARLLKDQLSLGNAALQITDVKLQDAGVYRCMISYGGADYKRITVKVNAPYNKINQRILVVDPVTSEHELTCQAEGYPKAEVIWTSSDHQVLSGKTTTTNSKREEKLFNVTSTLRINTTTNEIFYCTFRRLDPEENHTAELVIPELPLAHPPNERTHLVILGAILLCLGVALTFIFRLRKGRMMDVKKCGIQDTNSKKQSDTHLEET
Summary of the method: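 In the PD-1/PD-L1 blockade bioassay, activity is expressed as EC50, with anti-PD-1 antibody as positive control.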

[3] = target: T1, Programmed cell death 1 ligand 1; experiment: Induction of Flag-tagged human PDL1 dimerization assessed as shortening of retention time of PD-L1 at 12 uM incubated for 10 mins by size-exclusion chromatography
Homo sapiens = species: Homo sapiens; experiment: Induction of IFN-gamma secretion in human CD4+ T cells in presence of dendritic cells incubated for 7 days by AlphaLISA based mixed lymphocyte reaction assay; type: functional, cell-based
Summary of the method: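 CD4+ T cells were cultured 7 days, either alone or with monocyte-derived dendritic cells, with or without test agent; anti-PD-1 antibody was run as comparator. IFN-γ in culture supernatants was measured as the activation read-out. Mean ± SD is from experiments in triplicate.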

T1 sequence (Q9NZQ7 whole entry): as above

Row | Structure (SMILES) | Kd [1] [nM] | EC50 [2] [µM] | Activity [3] | Activity (Homo sapiens)
1 | Cc1c(COc2ccc(CN[C@H](CO)C(=O)O)c(OCc3cncc(C#N)c3)c2)cccc1-c1cccc(COc2ccc(CN[C@H](CO)C(=O)O)c(OCc3cncc(C#N)c3)c2)c1 | 0.2 | 8.4 |  | 
2 | Cc1c(COc2cccc(OCc3cncc(C#N)c3)c2)cccc1-c1cccc(COc2ccc(CN[C@H](CO)C(=O)O)c(OCc3cncc(C#N)c3)c2)c1C | 3.7 | > 100 |  | 
3 | Cc1c(COc2ccc(CN[C@H](CO)C(=O)O)cc2)cccc1-c1cccc(COc2ccc(CN[C@H](CO)C(=O)O)c(OCc3cncc(C#N)c3)c2)c1C | 0.29 |  |  | 
4 | Cc1ccccc1-c1cccc(COc2ccc(CN[C@H](CO)C(=O)O)c(OCc3cncc(C#N)c3)c2)c1C | 3 |  |  | 
5 | COc1cc(OCc2cccc(-c3cccc(COc4ccc(CN[C@H](CO)C(=O)O)c(OCc5cncc(C#N)c5)c4)c3C)c2C)ccc1CN[C@H](CO)C(=O)O | 0.21 | 9.5 |  | 
6 | Cc1c(COc2ccc(CN[C@H](CO)C(=O)O)c(OCc3cncc(C#N)c3)c2)cccc1-c1ccccc1 | 1.1 | > 30 |  | 
7 | Cc1c(COc2ccc(CN[C@H](CO)C(=O)O)c(OCc3cncc(C#N)c3)c2)cccc1-c1cccc(COc2ccc(CN[C@H](CO)C(=O)O)c(OCc3cncc(C#N)c3)c2)c1C | 0.019 | 1 | Active | Dose-dependent effect
